From ChEMBL document CHEMBL3259647, “Design, synthesis, and biological evaluation of potent dual agonists of nuclear and membrane bile acid receptors” (J Med Chem, 2014)
Calls of active or inactive are those of the source. No cut-off for these calls is given here.

Legend:
[1] = target: T1, G-protein coupled bile acid receptor 1 (Homo sapiens) (UniProt Q8TDU6); assay: Transactivation of human GP-BAR1 transfected in HEK293T cells assessed as induction of intracellular cAMP production at 10 uM after 18 hrs by cAMP responsive element containing luciferase reporter gene assay; format: functional, cell-based; settings: HEK-293T
T1 sequence (whole entry): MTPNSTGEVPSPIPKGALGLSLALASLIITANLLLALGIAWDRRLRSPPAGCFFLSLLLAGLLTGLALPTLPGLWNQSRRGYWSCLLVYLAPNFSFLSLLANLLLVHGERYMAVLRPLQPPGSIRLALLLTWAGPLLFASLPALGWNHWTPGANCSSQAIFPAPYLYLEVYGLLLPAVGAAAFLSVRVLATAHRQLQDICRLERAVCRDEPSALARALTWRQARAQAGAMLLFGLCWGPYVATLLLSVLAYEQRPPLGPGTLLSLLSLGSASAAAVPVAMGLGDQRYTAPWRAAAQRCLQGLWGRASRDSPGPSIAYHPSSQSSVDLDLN
Procedure, shortened: (§1)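 HEK-293T co-transfected with human GP-BAR1 and a CRE-driven luciferase reporter. Stimulated 24 h post-transfection for 18 h at 10 μM. TLCA 10 μM as receptor-dependent reference; forskolin 10 μM as receptor-independent cAMP control. Luciferase normalized to Renilla; mean ± standard error.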

[2] = target: T2, G-protein coupled bile acid receptor 1 (Mus musculus) (UniProt Q80SS6); assay: Agonist activity at GP-BAR1 in mouse GLUTag cells assessed as increase in intracellular cAMP level; format: functional, cell-based
T2 sequence (whole entry): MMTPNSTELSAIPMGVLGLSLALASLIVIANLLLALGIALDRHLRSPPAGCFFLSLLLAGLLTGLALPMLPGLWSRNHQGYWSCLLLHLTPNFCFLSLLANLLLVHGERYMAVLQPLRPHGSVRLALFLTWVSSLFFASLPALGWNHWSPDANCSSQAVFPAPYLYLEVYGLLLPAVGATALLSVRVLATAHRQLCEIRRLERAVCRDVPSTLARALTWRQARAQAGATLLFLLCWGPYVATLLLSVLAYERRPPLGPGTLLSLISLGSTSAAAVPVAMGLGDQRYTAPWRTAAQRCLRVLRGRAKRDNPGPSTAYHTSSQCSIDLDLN
Procedure, shortened: (§2)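 GLUTag enteroendocrine cells measuring intracellular cAMP generation and GLP-1 released into supernatant. Values are the mean ± SE of four to five experiments; significance is versus untreated cells.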

[3] = target: T2, G-protein coupled bile acid receptor 1 (Mus musculus); assay: Agonist activity at GP-BAR1 in mouse GLUTag cells assessed as increase in GLP-1 release; format: cell-based; procedure, shortened: as §2
[4] = tested on: HEK-293T; assay: Induction of cAMP production in GP-BAR1-deficient HEK293T cells at 10 uM by cAMP responsive element containing luciferase reporter gene assay; format: functional, cell-based; settings: Homo sapiens
Procedure, shortened: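 Control transfection of HEK-293T with only the pGL4.29 CRE-luciferase and pGL4.70 Renilla vectors, without GP-BAR1. 24 h after transfection, cells exposed 18 h to 10 μM compound. Luciferase normalized to Renilla.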

[5] = target: T3, Bile acid receptor (Homo sapiens) (UniProt Q96RI1); assay: Antagonist activity at human FXR transfected in human HepG2 cells assessed as supression of CDCA-induced transcriptional activity at 50 uM by beta-galactosidase reporter gene assay; format: cell-based
T3 sequence (whole entry): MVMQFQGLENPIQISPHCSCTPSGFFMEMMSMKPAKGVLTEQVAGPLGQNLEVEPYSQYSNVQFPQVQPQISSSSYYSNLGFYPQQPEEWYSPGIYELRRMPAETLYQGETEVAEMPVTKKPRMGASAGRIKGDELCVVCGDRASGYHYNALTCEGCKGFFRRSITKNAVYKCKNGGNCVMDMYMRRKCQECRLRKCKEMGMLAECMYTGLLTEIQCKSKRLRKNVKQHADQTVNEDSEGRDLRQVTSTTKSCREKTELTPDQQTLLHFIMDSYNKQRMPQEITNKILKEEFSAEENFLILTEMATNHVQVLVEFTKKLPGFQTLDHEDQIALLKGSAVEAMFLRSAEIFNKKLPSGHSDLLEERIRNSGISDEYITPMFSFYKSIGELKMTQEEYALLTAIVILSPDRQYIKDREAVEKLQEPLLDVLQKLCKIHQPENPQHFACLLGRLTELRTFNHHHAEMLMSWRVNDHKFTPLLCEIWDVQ
Procedure, shortened: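 HepG2 cells (MEM with Earle's salts, 10% FBS, 37 °C; 5 × 10⁴ cells/well) transfected with pSG5-FXR, pSG5-RXR, pCMV-βgal and p(hsp27)-TK-LUC IR1 reporter. 24 h post-transfection, treated 18 h with 10 μM CDCA plus 50 μM compound. Luciferase in lysates normalized to β-galactosidase activity. Statistics versus CDCA alone.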

[6] = target: T3, Bile acid receptor (Homo sapiens); assay: Transactivation of human FXR transfected in human HepG2 cells at 10 uM by beta-galactosidase reporter gene assay; format: cell-based
Procedure, shortened: (§3)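 HepG2 cells were grown at 37 °C in MEM with Earle's salts and 10% FBS, then plated at 5 × 10⁴ cells/well. They were transfected with pSG5-FXR, pSG5-RXR, pCMV-β-gal and the IR1 reporter p(hsp27)-TK-LUC, and stimulated 18 h starting 24 h post-transfection. Lines 2 and 3 give the test levels. CDCA 10 μM was the positive control. Luciferase was normalized to β-galactosidase.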

[7] = target: T3, Bile acid receptor (Homo sapiens); assay: Transactivation of human FXR transfected in human HepG2 cells at 1 to 10 uM by beta-galactosidase reporter gene assay; format: cell-based; procedure, shortened: as §3
[8] = target: T4, Bile acid receptor (Homo sapiens, UniProt Q96RI1); assay: Transactivation of human FXR transfected in human HepG2 cells by beta-galactosidase reporter gene assay; format: cell-based
T4 sequence (Q96RI1 whole entry): T3 sequence (whole entry)
Procedure, shortened: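 FXR/RXR/β-gal/IR1-luciferase transfected HepG2 cells treated with 0.01, 0.1, 1 and 10 μM; CDCA 10 μM positive control. β-gal-normalized luciferase used to calculate EC50.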

[9] = target: T5, G-protein coupled bile acid receptor 1 (Homo sapiens, UniProt Q8TDU6); assay: Transactivation of human GP-BAR1 transfected in HEK293T cells assessed as induction of intracellular cAMP production after 18 hrs by cAMP responsive element containing luciferase reporter gene assay; format: functional, cell-based, HEK-293T
T5 sequence (Q8TDU6 whole entry): T1 sequence (whole entry)
Procedure, shortened: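 Concentration–response in GP-BAR1/CRE-luciferase transfected HEK-293T: 0.1, 1 and 10 μM for 18 h, with TLCA 10 μM positive control. Renilla-normalized luciferase used to calculate EC50.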

[10] = target: T3, Bile acid receptor (Homo sapiens); assay: Transactivation of human FXR transfected in human HepG2 cells at 10 uM by beta-galactosidase reporter gene assay relative to CDCA; format: cell-based; settings: in the assay text read “luciferase reporter gene assay” for “beta-galactosidase reporter gene assay”
Procedure, shortened: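 HepG2 cells transfected with human FXR, RXR, β-gal and hsp27 IR1-luciferase reporter. 24 h post-transfection, stimulated 18 h at 10 μM, with CDCA 10 μM as positive control. Luciferase RLU divided by β-galactosidase activity; mean ± standard error.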

[11] = target: T1, G-protein coupled bile acid receptor 1 (Homo sapiens); assay: Transactivation of human GP-BAR1 transfected in HEK293T cells assessed as induction of intracellular cAMP production at 10 uM after 18 hrs by luciferase reporter gene assay relative to TLCA; format: functional, cell-based; settings: HEK-293T; procedure, shortened: as §1
[12] = target: T6, Bile acid receptor (Mus musculus) (UniProt Q60641); assay: Agonist activity at FXR in mouse primary hepatocytes assessed as upregulation of BESP mRNA expression; format: cell-based; settings: Hepatocyte
T6 sequence (whole entry): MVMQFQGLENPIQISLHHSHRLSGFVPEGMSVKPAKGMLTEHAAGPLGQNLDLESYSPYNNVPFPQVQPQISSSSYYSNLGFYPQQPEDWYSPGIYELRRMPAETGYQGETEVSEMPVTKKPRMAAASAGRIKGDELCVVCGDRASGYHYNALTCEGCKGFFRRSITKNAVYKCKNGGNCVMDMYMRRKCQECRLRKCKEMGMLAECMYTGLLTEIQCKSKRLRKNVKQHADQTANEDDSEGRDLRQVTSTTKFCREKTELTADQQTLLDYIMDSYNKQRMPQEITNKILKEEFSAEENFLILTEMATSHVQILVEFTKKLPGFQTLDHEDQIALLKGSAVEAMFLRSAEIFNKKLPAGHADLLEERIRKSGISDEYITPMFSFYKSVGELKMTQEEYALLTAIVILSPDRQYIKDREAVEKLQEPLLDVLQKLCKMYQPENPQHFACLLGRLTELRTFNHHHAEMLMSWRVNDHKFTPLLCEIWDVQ
Procedure, shortened: (§4)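 Hepatocytes from wild-type or FXR−/− mice were analysed by real-time PCR for BSEP mRNA, as a measure of FXR-dependent target gene induction. Data are the mean SE of four experiments.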

[13] = tested on: Hepatocyte; assay: Upregulation of BESP mRNA expression in mouse primary hepatocytes isolated from FXR deficient mouse; format: functional, cell-based; procedure, shortened: as §4

| SMILES | Activity [4] | Activity [5] | further results |
| --- | --- | --- | --- |
| C[C@H](CCC(=O)NCCOS(=O)(=O)O)[C@H]1CC[C@H]2[C@@H]3CC[C@@H]4C[C@H](O)CC[C@]4(C)[C@H]3CC[C@]12C | – | – | Activity [1]: Active; Activity [2]: Active; Activity [3]: Active |
| C=C[C@@]1(C)CC(=O)[C@]2(O)[C@@]3(C)[C@@H](O)CCC(C)(C)[C@@H]3[C@H](O)[C@H](OC(C)=O)[C@@]2(C)O1 | Active | – | – |
| CC[C@H]1[C@@H](OS(=O)(=O)O)[C@@H]2[C@H](CC[C@]3(C)[C@@H]([C@H](C)CCCOS(=O)(=O)O)CC[C@@H]23)[C@@]2(C)CC[C@@H](OS(=O)(=O)O)C[C@@H]12 | inactive | inactive | – |
| CC[C@H]1[C@@H](OS(=O)(=O)O)[C@@H]2[C@H](CC[C@]3(C)[C@@H]([C@H](C)CCOS(=O)(=O)O)CC[C@@H]23)[C@@]2(C)CC[C@@H](OS(=O)(=O)O)C[C@@H]12 | inactive | inactive | – |
| C[C@H](CCC(=O)O)[C@H]1CC[C@H]2[C@@H]3[C@H](O)C[C@@H]4C[C@H](O)CC[C@]4(C)[C@H]3CC[C@]12C | inactive | – | – |
| C[C@H](CCCCCOS(=O)(=O)O)[C@H]1CC[C@H]2[C@@H]3[C@H](O)C[C@@H]4C[C@H](O)CC[C@]4(C)[C@H]3CC[C@]12C | inactive | – | Activity [6]: Active; Activity [1]: Active |
| C[C@H](CCCCCOS(=O)(=O)O)[C@H]1CC[C@H]2[C@@H]3[C@@H](O)C[C@@H]4C[C@H](O)CC[C@]4(C)[C@H]3CC[C@]12C | inactive | inactive | – |
| C[C@H](CCCO)[C@H]1CC[C@H]2[C@@H]3[C@@H](O)C[C@@H]4C[C@H](OS(=O)(=O)O)CC[C@]4(C)[C@H]3CC[C@]12C | inactive | inactive | – |
| C[C@H](CCCOS(=O)(=O)O)[C@H]1CC[C@H]2[C@@H]3[C@@H](OS(=O)(=O)O)C[C@@H]4C[C@H](OS(=O)(=O)O)CC[C@]4(C)[C@H]3CC[C@]12C | inactive | inactive | – |
| CC[C@H]1[C@@H](O)[C@@H]2[C@H](CC[C@]3(C)[C@@H]([C@H](C)CCOS(=O)(=O)O)CC[C@@H]23)[C@@]2(C)CC[C@@H](O)C[C@@H]12 | inactive | – | Activity [7]: Active |
| C[C@H](CCCOS(=O)(=O)O)[C@H]1CC[C@H]2[C@@H]3[C@H](OS(=O)(=O)O)C[C@@H]4C[C@H](OS(=O)(=O)O)CC[C@]4(C)[C@H]3CC[C@]12C | inactive | inactive | – |
| CC[C@H]1[C@@H](O)[C@@H]2[C@H](CC[C@]3(C)[C@@H]([C@H](C)CCCOS(=O)(=O)O)CC[C@@H]23)[C@@]2(C)CC[C@@H](O)C[C@@H]12 | inactive | – | EC50 [8]: 1000 nM; EC50 [9]: 200 nM; Efficacy [10]: 852%; Efficacy [11]: 112%; Activity [2]: Active; Activity [3]: Active; Activity [12]: Active; Activity [13]: inactive |
| C[C@H](CCCCCOS(=O)(=O)O)[C@H]1CC[C@H]2[C@@H]3[C@@H](O)C[C@@H]4C[C@H](OS(=O)(=O)O)CC[C@]4(C)[C@H]3CC[C@]12C | inactive | inactive | – |
| C[C@H](CCCCCOS(=O)(=O)O)[C@H]1CC[C@H]2[C@@H]3[C@@H](OS(=O)(=O)O)C[C@@H]4C[C@H](OS(=O)(=O)O)CC[C@]4(C)[C@H]3CC[C@]12C | inactive | inactive | – |
| C[C@H](CCCCCOS(=O)(=O)O)[C@H]1CC[C@H]2[C@@H]3[C@H](OS(=O)(=O)O)C[C@@H]4C[C@H](OS(=O)(=O)O)CC[C@]4(C)[C@H]3CC[C@]12C | inactive | inactive | – |
| C[C@H](CCCOS(=O)(=O)O)[C@H]1CC[C@H]2[C@@H]3[C@@H](O)C[C@@H]4C[C@H](OS(=O)(=O)O)CC[C@]4(C)[C@H]3CC[C@]12C | inactive | inactive | – |
| C[C@H](CCCOS(=O)(=O)O)[C@H]1CC[C@H]2[C@@H]3[C@H](O)C[C@@H]4C[C@H](O)CC[C@]4(C)[C@H]3CC[C@]12C | inactive | inactive | – |
| CC[C@H]1[C@@H](O)[C@@H]2[C@H](CC[C@]3(C)[C@@H]([C@H](C)CCC(=O)O)CC[C@@H]23)[C@@]2(C)CC[C@@H](O)C[C@@H]12 | inactive | – | Activity [6]: Active; Activity [2]: Active; Activity [3]: Active; Activity [12]: Active; Activity [13]: inactive |
| C[C@H](CCCOS(=O)(=O)O)[C@H]1CC[C@H]2[C@@H]3[C@@H](O)C[C@@H]4C[C@H](O)CC[C@]4(C)[C@H]3CC[C@]12C | inactive | inactive | – |
